From ChEMBL document CHEMBL3272120, “2,5,5-Trimethylthiazolidine-4-carboxylic acid, a D(-)-penicillamine-directed pseudometabolite of ethanol. Detoxication mechanism for acetaldehyde” (1978)
Calls of active or inactive are those of the source. No cut-off for these calls is given here.

Key:
Rattus norvegicus [1] = assay: Detoxification of acetaldehyde in aldehyde dehydrogenase inhibitor disuifiram/ethanol-treated rat assessed as reduction of blood acetaldehyde level at 8 mmol/kg, ip administered 1 hr prior to ethanol treatment measured after 1 hr by head space gas chromatographic analysis
Rattus norvegicus [2] = assay: (§1) Detoxification of acetaldehyde in aldehyde dehydrogenase inhibitor disuifiram/ethanol-1-[14C]-treated Sprague-Dawley rat assessed as [14C]-3-acetyl-2-methylthiazolidine-4-carboxylic acid excretion in urine by measuring administered dose of ethanol-1-[14C] at 8.3 mmol/kg, ip administered 1 hr prior to 65 mmol/kg ethanol-1-[14C] treatment measured for 24 hrs by inverse isotope dilution method in presence of Ac2O relative to control; format: functional; parameters: scale not given: the % may be the effect or the level left
In short: (§2)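 Male Sprague-Dawley rats (190–280 g), given the test agent 1 h before ethanol-1-14C (65 mmol/kg, 200 mg/mL in isotonic saline, 0.8–1.4 μCi/rat), or at the same time as it for the simultaneous-dosing lines. Held in metabolism cages for 24 h. Urine plus washings were filtered and 400 mg unlabeled carrier added. The mix was acetylated with Ac2O, purified by preparative TLC and recrystallized from EtOAc to constant specific activity. Radioactivity was then scintillation counted.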

Rattus norvegicus [3] = assay: as §1, with “ethanol-1-[14C]-treated” for “aldehyde dehydrogenase inhibitor disuifiram/ethanol-1-[14C]-treated”, “acid” for “acid excretion”, “10” for “8.3”; format: functional
In short: as §2

Rattus norvegicus [4] = assay: as §1, with “ethanol-1-[14C]-treated” for “aldehyde dehydrogenase inhibitor disuifiram/ethanol-1-[14C]-treated”, “7.4” for “8.3”, “po” for “ip”; format: functional
In short: as §2

Rattus norvegicus [5] = assay: (§3) Detoxification of acetaldehyde in ethanol-1-[14C]-treated Sprague-Dawley rat assessed as [14C]-3-acetyl-2,5,5-trimethylthiazolidine-4-carboxylic acid excretion in urine by measuring administered dose of ethanol-1-[14C] at 8 mmol/kg, po administered with 65 mmol/kg ethanol-1-[14C] measured for 24 hrs by inverse isotope dilution method in presence of Ac2O relative to control; format: functional
In short: as §2

Rattus norvegicus [6] = assay: (§4) Detoxification of acetaldehyde in ethanol-1-[14C]-treated Sprague-Dawley rat assessed as [14C]-3-acetyl-2,5,5-trimethylthiazolidine-4-carboxylic acid excretion in urine by measuring administered dose of ethanol-1-[14C] at 8.1 mmol/kg, po administered 1 hr prior to 65 mmol/kg ethanol-1-[14C] treatment measured for 24 hrs by inverse isotope dilution method in presence of Ac2O relative to control; format: functional
In short: as §2

Rattus norvegicus [7] = assay: as §1, with “pargyline/ethanol-1-[14C]-treated” for “disuifiram/ethanol-1-[14C]-treated”, “[14C]-3-acetyl-2,5,5-trimethylthiazolidine-4-carboxylic” for “[14C]-3-acetyl-2-methylthiazolidine-4-carboxylic”, “8.1” for “8.3”; format: functional; parameters: scale not given: the % may be the effect or the level left
In short: as §2

Rattus norvegicus [8] = assay: as §1, with “pyrogallol/ethanol-1-[14C]-treated” for “disuifiram/ethanol-1-[14C]-treated”, “[14C]-3-acetyl-2,5,5-trimethylthiazolidine-4-carboxylic” for “[14C]-3-acetyl-2-methylthiazolidine-4-carboxylic”, “8.1” for “8.3”; format: functional; parameters: scale not given: the % may be the effect or the level left
In short: as §2

Rattus norvegicus [9] = assay: as §4, with “aldehyde dehydrogenase inhibitor disuifiram/ethanol-1-[14C]-treated” for “ethanol-1-[14C]-treated”; format: functional; parameters: scale not given: the % may be the effect or the level left
In short: as §2

Rattus norvegicus [10] = assay: as §1, with “[14C]-3-acetyl-2,5,5-trimethylthiazolidine-4-carboxylic” for “[14C]-3-acetyl-2-methylthiazolidine-4-carboxylic”, “2” for “8.3”, “first dose at 0.25 hrs” for “1 hr”, “43.5” for “65”, “treatment followed by 4 doses of compound at 0.75 hrs, 3 hrs, 5 hrs, 7 hrs” for “treatment”; format: functional; parameters: scale not given: the % may be the effect or the level left
Rattus norvegicus [11] = assay: as §4, with “ip” for “po”; format: functional
In short: as §2

Rattus norvegicus [12] = assay: as §3, with “8.1” for “8”; format: functional
In short: as §2

## NC(CCS)C(=O)O (racemic)
Rattus norvegicus [1]
  Activity: inactive

## NC(CCSSCCC(N)C(=O)O)C(=O)O (racemic)
Rattus norvegicus [1]
  Activity: inactive

## NC1CCSC1=O (racemic)
Rattus norvegicus [1]
  Activity: inactive

## N[C@@H](CS)C(=O)O (stereo in doubt)
Rattus norvegicus [1]
  Activity: inactive

## N[C@@H](CS)C(=O)O (stereo in doubt; 2)
Rattus norvegicus [1]
  Activity: inactive

## N[C@@H](CS)C(=O)O (stereo in doubt; 2) [CYSTEINE]
Rattus norvegicus [2]
  Activity: 0%
Rattus norvegicus [3]
  Activity: 0%

## CC(=O)N[C@@H](CS)C(=O)O [ACETYLCYSTEINE]
Rattus norvegicus [4]
  Activity: 0%
Rattus norvegicus [1]
  Activity: inactive

## CC(=O)NC(C(=O)O)C(C)(C)S (centres undefined) [N-ACETYL PENICILLAMINE]
Rattus norvegicus [5]
  Activity: 0%
Rattus norvegicus [1]
  Activity: inactive

## CC(C)(S)[C@@H](N)C(=O)O [PENICILLAMINE]
Rattus norvegicus [6]
  Activity: 1.2%
Rattus norvegicus [7]
  Activity: 3.3%
Rattus norvegicus [8]
  Activity: 1.1%
Rattus norvegicus [9]
  Activity: 2.7%
Rattus norvegicus [10]
  Activity: 7.6%
Rattus norvegicus [11]
  Activity: 0.5%
Rattus norvegicus [12]
  Activity: 0.4%
Rattus norvegicus [1]
  Activity: Active
